Source: ChEMBL document CHEMBL3877338, “Antiparasitic Lead Discovery: Toward Optimization of a Chemotype with Activity Against Multiple Protozoan Parasites” (ACS Med Chem Lett, 2017)
≈ marks a conversion by molar mass, not a printed value.

Experiments:
[1] = Cytotoxicity against human HepG2 cells assessed as reduction in cell viability after 48 hrs by MTT assay; format: toxicity, cell-based; conditions: read-out: TC50
Method in brief: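 HepG2 cells in supplemented MEM, 9570/well, plated overnight at 37 °C. Twelve 1.6-fold dilutions in duplicate, 57–10,000 ng/mL, for 48 h; mefloquine plate control. MTT added for 1 h at room temperature in the dark, formazan dissolved in acidified isopropanol, absorbance read. IC50 by sigmoidal variable-slope nonlinear regression.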

Leishmania major = experiment: Antileishmanial activity against luciferase-expressing Leishmania major amastigotes infected in mouse RAW264.7 cells after 96 hrs by luminescence assay; format: functional, cell-based; conditions: RAW264.7, 96 h
Method in brief: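 RAW 264.7 macrophages, 10,000/well, 24 h at 37 °C, then infected overnight with luciferase-expressing L. major promastigotes (100,000/well) and washed three times. Twelve two-fold dilutions in duplicate, final […]–10,000 ng/mL. 96 h at 37 °C, 5% CO2, then luciferin 30 min in the dark and luminescence read. IC50 by sigmoidal variable-slope nonlinear regression.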

[2] = Cytotoxicity against […] cells assessed as reduction in cell viability after 96 hrs by presto blue assay; format: toxicity; conditions: read-out: TC50
Method in brief: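 NIH 3T3 cells in phenol red-free DMEM with 2% FBS, 5×10^4/well, left 2 h to attach, then exposed to compound 96 h at 37 °C, 5% CO2. PrestoBlue added for 4 h, fluorescence read at ex 530/em 590 nm.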

Trypanosoma cruzi = experiment: Antitrypanosomal activity against Trypanosoma cruzi Tulahuen amastigotes infected in […] cells after 96 hrs by chlorophenol red-beta-D-galactopyranoside based assay; conditions: NIH3T3, 96 h
[3] = system: Trypanosoma brucei brucei; experiment: Antitrypanosomal activity against Trypanosoma brucei brucei 427 bloodstream forms after 48 hrs by presto blue dye based fluorescence assay; format: functional; conditions: Trypanosoma brucei, 427, 48 h
[4] = Lipophilicity, log D of the compound at pH 7.4; format: physicochemical; conditions: buffer
[5] = Protein binding in human plasma; format: ADME, cell-free
[6] = Thermodynamic aqueous solubility of the compound; format: physicochemical; conditions: buffer; read-out: Therm_solubility
[7] = Intrinsic clearance in human liver microsomes; format: ADME
[8] = Intrinsic clearance in rat hepatocytes assessed per million cells; format: ADME, cell-based, Hepatocyte
[9] = Ratio of drug level in BALB/c mouse brain to plasma at 10 mg/kg, ip administered as single dose at 0.25 hrs post dose by LC-MS/MS analysis; format: ADME, organism-based
Method in brief: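 Female BALB/c mice, 8–12 weeks, single 10 mg/kg i.p. dose (10 mL/kg) in NMP/solutol HS/saline solution. Three mice per time point. Plasma (K2EDTA) and brain collected; brain washed in PBS and homogenized in PBS pH 7.4 to three times its weight. Protein precipitation with acetonitrile, then LC-MS/MS (LLOQ 1.04 ng/mL plasma, 2.08 ng/mL brain). Non-compartmental analysis.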

[10] = Fraction unbound in human plasma; format: ADME, cell-free

Row | SMILES | CC50 at 48 h [1] [µM] | EC50 (Leishmania major) [µM] | CC50 at 96 h [2] [µM] | EC50 (Trypanosoma cruzi) [µM] | EC50 [3] [nM] | logD [4] | PPB [5] [%] | solubility thermodynamic [6] [µM] | CLH [7] [µL/min/mg] | CLH [8] [µL/min] | BPR [9] | Fu [10] [%]
1 | Fc1cccc(COc2ccc(Nc3ncnc4ccc(-c5cccc(N6CCOCC6)c5)cc34)cc2Cl)c1 | > 20 | – | – | – | – | – | – | – | – | – | – | –
2 | O=S(=O)(c1ccc(-c2ccc3ncnc(Nc4ccc(OCc5cccc(F)c5)cc4)c3c2)cc1)N1CCOCC1 | > 20 | – | – | – | – | – | – | – | – | – | – | –
3 | Cc1cnc(Nc2ccnc3ccc(-c4ccc(S(=O)(=O)N5CCOCC5)cc4)cc23)s1 | > 20 | 1.2 | > 20 | 6.1 | 1600 | – | – | – | – | – | – | –
4 | COc1ccc(Nc2ccnc3ccc(-c4ccc(S(=O)(=O)N5CCOCC5)cc4)cc23)cc1C | 9 | 5.7 | 15 | 3.6 | 310 | – | – | – | – | – | – | –
5 | CCOCCOc1ccnc2ccc(-c3ccc(S(=O)(=O)N4CCOCC4)cc3)cc12 | > 20 | > 20 | – | > 20 | 710 | – | – | – | – | – | – | –
6 | Cc1nnc(Nc2ccnc3ccc(-c4ccc(S(=O)(=O)N5CCOCC5)cc4)cc23)nc1C | > 20 | > 20 | > 20 | > 20 | 3100 | – | – | – | – | – | – | –
7 | O=S(=O)(c1ccc(-c2ccc3nccc(Nc4ccncc4)c3c2)cc1)N1CCOCC1 | > 20 | > 20 | > 20 | > 20 | 110 | – | – | – | – | – | – | –
8 | Cc1noc(C)c1Nc1ccnc2ccc(-c3ccc(S(=O)(=O)N4CCOCC4)cc3)cc12 | > 20 | > 20 | > 20 | > 20 | 6600 | – | – | – | – | – | – | –
9 | O=S(=O)(c1ccc(-c2ccc3nccc(Nc4ccncn4)c3c2)cc1)N1CCOCC1 | > 20 | > 20 | > 20 | > 20 | 24 | 3.3 | 95.6 | 1.4 (≈ 0.627 µg/mL) | 207.5 | 31.5 | 0.01 | –
10 | N#Cc1cnc(Nc2ccnc3ccc(-c4ccc(S(=O)(=O)N5CCOCC5)cc4)cc23)cn1 | > 20 | > 20 | > 20 | > 20 | 7900 | – | – | – | – | – | – | –
11 | O=S(=O)(c1ccc(-c2ccc3nccc(Nc4cnccn4)c3c2)cc1)N1CCOCC1 | > 20 | > 20 | > 20 | > 20 | > 20000 | – | – | – | – | – | – | –
12 | O=S(=O)(c1ccc(-c2ccc3nccc(Nc4ccccc4)c3c2)cc1)N1CCOCC1 | > 20 | 7.1 | > 20 | 6.2 | 980 | – | – | – | – | – | – | –
13 | Cc1cc(Nc2ccnc3ccc(-c4ccc(S(=O)(=O)N5CCOCC5)cc4)cc23)on1 | > 20 | > 20 | > 20 | 7.6 | 1100 | – | – | – | – | – | – | –
14 | Cc1cc(Nc2ccnc3ccc(-c4ccc(S(=O)(=O)N5CCOCC5)cc4)cc23)sn1 | > 20 | 4.5 | > 20 | 3.9 | 72 | – | – | – | – | – | – | –
15 | O=S(=O)(c1ccc(-c2ccc3nccc(Nc4cccnc4)c3c2)cc1)N1CCOCC1 | > 20 | > 20 | > 20 | > 20 | 3800 | – | – | – | – | – | – | –
16 | COc1ccc(Nc2ccnc3ccc(-c4ccc(S(=O)(=O)N5CCOCC5)cc4)cc23)cc1Cl | > 20 | 5.3 | > 20 | 7.2 | 1700 | – | – | – | – | – | – | –
17 | O=[N+]([O-])c1ccc(Nc2ccnc3ccc(-c4ccc(S(=O)(=O)N5CCOCC5)cc4)cc23)cn1 | > 20 | 5.8 | > 20 | > 20 | 3200 | – | – | – | – | – | – | –
18 | O=S(=O)(c1ccc(-c2ccc3nccc(Nc4ccnnc4)c3c2)cc1)N1CCOCC1 | > 20 | > 20 | > 20 | > 20 | > 20000 | – | – | – | – | – | – | –
19 | O=S(=O)(c1ccc(-c2ccc3nccc(Nc4cncs4)c3c2)cc1)N1CCOCC1 | > 20 | 5.4 | > 20 | > 20 | 1200 | – | – | – | – | – | – | –
20 | O=S(=O)(c1ccc(-c2ccc3nccc(Nc4ccc(OCc5cccc(F)c5)cc4)c3c2)cc1)N1CCOCC1 | > 5 | 1.2 | – | 2.8 | 370 | – | – | 2 (≈ 1.14 µg/mL) | 98 | 19 | – | < 0.1
21 | O=S(=O)(c1ccc(-c2ccc3nccc(Nc4ncc(Cl)cn4)c3c2)cc1)N1CCOCC1 | > 20 | 0.37 | > 20 | > 20 | 3800 | – | 99.6 | 1 (≈ 0.482 µg/mL) | – | – | – | –
22 | O=S(=O)(c1ccc(-c2ccc3nccc(Nc4nnc(C5CC5)s4)c3c2)cc1)N1CCOCC1 | > 20 | 2 | > 20 | > 20 | 4700 | – | – | – | – | – | – | –
23 | Cc1cnnc(Nc2ccnc3ccc(-c4ccc(S(=O)(=O)N5CCOCC5)cc4)cc23)c1 | > 20 | > 20 | > 20 | > 20 | 2000 | – | – | – | – | – | – | –
24 | O=S(=O)(c1ccc(-c2ccc3nccc(Nc4ccccn4)c3c2)cc1)N1CCOCC1 | > 20 | > 20 | > 20 | 16 | 4500 | – | – | – | – | – | – | –
25 | CCc1nnc(Nc2ccnc3ccc(-c4ccc(S(=O)(=O)N5CCOCC5)cc4)cc23)s1 | > 20 | 3.1 | > 20 | > 20 | 4200 | – | – | – | – | – | – | –
26 | O=S(=O)(c1ccc(-c2ccc3ncccc3c2)cc1)N1CCOCC1 | > 20 | > 20 | > 20 | > 20 | > 20000 | – | – | – | – | – | – | –
27 | CCn1nccc1Nc1ccnc2ccc(-c3ccc(S(=O)(=O)N4CCOCC4)cc3)cc12 | > 20 | > 20 | > 20 | > 20 | 2500 | – | – | – | – | – | – | –
28 | O=S(=O)(c1ccc(-c2ccc3nccc(Nc4ccc5[nH]nnc5c4)c3c2)cc1)N1CCOCC1 | > 20 | > 20 | > 20 | > 20 | 16000 | – | – | – | – | – | – | –
29 | COc1ncc(Nc2ccnc3ccc(-c4ccc(S(=O)(=O)N5CCOCC5)cc4)cc23)cn1 | > 20 | > 20 | > 20 | > 20 | 5600 | – | – | – | – | – | – | –
30 | CS(=O)(=O)CCNCc1ccc(-c2ccc3ncnc(Nc4ccc(OCc5cccc(F)c5)c(Cl)c4)c3c2)o1 [LAPATINIB] | > 20 | – | – | – | – | – | – | – | – | – | – | –
